From PubChem
Only some compounds are listed: those with a hit (about 3.5% of all), similar ones and a draw of the others.
RGS4 act = RGS4 potentiation or activation. 0.92% of 310,000 active. B-score at 10 µM. HEK293 M3R/inducible RGS4, carbachol calcium flux Fluo4; stronger effect = lower value. AID 463111;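 active means B-score of the integrated calcium signal more than 4 SD below the library mean, with starting fluorescence not abnormally high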;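 further: negative B-score means reduced calcium response which marks RGS4 activation or potentiation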
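Also added: carbachol at ECmax as muscarinic agonist stimulus; Assay system: HEK293 cells with stable M3R and inducible RGS4; Timing: overnight RGS4 induction, 30 min dye load 37 °C, 20 min compound RT; Measured by: Fluo4-AM (2 µM) calcium-flux fluorescence, kinetic read.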
RGS4 inh = human RGS4 inhibition | P49798 | HEK293 M3R/RGS4 inducible, Fluo-4 calcium flux; stronger effect = higher value; triggered by carbachol at its EC20 | B-score at 10 µM | 0.45% of 310,000 active;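 active means B-score, a plate-corrected calcium signal, over three deviations above library mean, with baseline fluorescence within five deviations of library mean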;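 further: RGS4 expression induced by doxycycline in cells with stable M3 receptor; B-score is computed from the integrated fluorescence ratio over baseline after carbachol; higher B-score means a larger calcium signal and so more RGS4 inhibition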
Target sequence (P49798 whole entry, looked up): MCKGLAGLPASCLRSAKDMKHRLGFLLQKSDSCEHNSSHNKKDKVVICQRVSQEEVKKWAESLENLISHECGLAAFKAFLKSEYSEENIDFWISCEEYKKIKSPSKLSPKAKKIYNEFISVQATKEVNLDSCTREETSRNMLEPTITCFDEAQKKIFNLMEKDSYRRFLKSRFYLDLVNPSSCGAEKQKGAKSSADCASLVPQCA
MrgX1 agonist = activates human MrgX1 receptor signaling | AID 588627 | 0.44% of 310,000 active | B-score at 10 µM | MrgX1-HEK293 cells, Fluo-4 calcium fluorescence, agonist mode; stronger effect = higher value;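 active means calcium response B-score plate-corrected fluorescence ratio at least 3 library SD, with starting fluorescence B-score inside 5 SD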
Target sequence (Q96LB2 whole entry, looked up): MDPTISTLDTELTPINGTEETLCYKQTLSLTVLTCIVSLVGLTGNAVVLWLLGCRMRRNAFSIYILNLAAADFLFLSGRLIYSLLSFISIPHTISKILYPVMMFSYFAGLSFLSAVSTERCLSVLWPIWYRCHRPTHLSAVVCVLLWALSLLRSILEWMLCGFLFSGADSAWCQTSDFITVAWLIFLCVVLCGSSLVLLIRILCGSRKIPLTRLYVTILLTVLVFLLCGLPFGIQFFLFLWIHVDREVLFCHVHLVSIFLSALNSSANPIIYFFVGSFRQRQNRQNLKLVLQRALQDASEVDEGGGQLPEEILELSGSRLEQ
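System – MrgX1-expressing HEK293 cells · Incubation – cells plated overnight, dye loaded 0.5 h 37 °C, 0.5 h room temperature · Technique – kinetic Fluo-4 NW fluorescence of intracellular calcium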
MrgX1 allo act = allosterically activates human MrgX1 receptor signaling | Q96LB2 | MrgX1-HEK293, Fluo-4 calcium flux, FDSS; stronger effect = higher value | B-score at 10 µM | 0.63% of 310,000 active;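 active means plate-corrected calcium response at least 3 library SD above typical, normal starting fluorescence, not activating the receptor alone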;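 further: compound read alongside a low EC10 to EC30 dose of BAM8-22 agonist; peak minus trough fluorescence over baseline measured at the second addition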
MrgX1 antagonist = antagonists of human MrgX1 receptor; B-score at 10 µM; Q96LB2; AID 588676; MRGX1-HEK293 calcium flux, Fluo-4, BAM8-22 antagonism; stronger effect = lower value; 1.3% of 310,000 active;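 active means calcium-response B-score plate-corrected more than 3 library SD below zero, starting fluorescence within 5 deviations, no agonist response on first addition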;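 further: peak minus trough fluorescence over baseline after final BAM8-22 challenge near maximal dose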
MrgX1 antag conf = reconfirmed antagonist of human MrgX1 receptor signaling; shares compounds with MrgX1 antagonist; MrgX1-HEK293, BAM8-22 calcium flux, Fluo-4; stronger effect = lower value; remaining BAM8-22 calcium response % of control (stronger effect = lower value), % at 10 µM; 19% of 2,300 active;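 active means remaining agonist calcium response no higher than 100% minus 3 SD of agonist-only control wells, with starting fluorescence near control levels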;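 further: agonist BAM8-22 given at a near maximal EC90 to ECmax level; peak minus minimum fluorescence divided by baseline after agonist addition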
HEK293 Ca flux = counter-screen for MrgX1 antagonists: effect in parental HEK293 cells; shares compounds with MrgX1 antagonist; Fluo-4 calcium fluorescence, FDSS; fluorescence ratio F(max-min)/F0 at 10 µM; 2% of 4,000 active; AID 624111;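 active means duplicate-averaged calcium fluorescence ratio at least three times the standard deviation of buffer wells, a nonspecific response in parental cells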
HEK293 Ca counter = activity in parental HEK293 cells without MrgX1; shares compounds with MrgX1 antagonist; parental HEK293 calcium flux, Fluo-4 fluorescence ratio; stronger effect = higher value; fluorescence ratio F(max-min)/F0 at 10 µM; 0.4% of 4,000 active;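 active means calcium fluorescence ratio, averaged over duplicates, at least 3 SD of the buffer-well ratio, meaning a nonspecific response in receptor-free cells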;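 further: untransfected parental HEK293 lacking MrgX1 used as counterscreen for MrgX1 allosteric activators; fluorescence change taken during the second addition on a kinetic imager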
HEK293 Ca cntr2 = activity in parental HEK293 cells lacking MrgX1 receptor. shares compounds with MrgX1 antagonist. Fluo-4 calcium fluorescence (FDSS); stronger effect = higher value. fluorescence ratio F(max-min)/F0 at 10 µM. 8.7% of 4,000 active. AID 624115;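 active means calcium fluorescence ratio at least three times the spread of buffer wells, meaning a non-specific response in parental cells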
Hits are given with their value; - = inactive; . = no result shown.

SMILES	RGS4 act	RGS4 inh	MrgX1 agonist	MrgX1 allo act	MrgX1 antagonist	MrgX1 antag conf	HEK293 Ca flux	HEK293 Ca counter	HEK293 Ca cntr2
Cc1ccc(S(=O)(=O)N2CCOCC2)cc1C(=O)Nc1nc(-c2cccnc2)cs1	-	-	-	-	-13	-	-	-	-
CCc1cccc(C)c1NC(=O)C1=C(C(=O)O)CCCC1	-	-	-	-	-7.8	-	-	-	-
O=C(NC1CCCCCCC1)c1ccc(Br)o1	-	-	-	-	-4.7	-	-	-	-
COc1ccccc1NC(=O)C1=C(C)Nc2nc(-c3ccc(N(C)C)cc3)nn2C1c1ccncc1 (stereo not drawn)	.	.	-	-	-	.	.	.	.
O=C(O)c1ccc(N/N=C2/CCCc3ccccc32)cc1	-	-	-	-	-	.	.	.	.
NS(=O)(=O)c1cc(C(=O)OCC(=O)N2CCOCC2)ccc1Cl	-	-	-	-	-	.	.	.	.
CCOC(=O)Nc1ccc2c(CNC(C)c3ccccc3OC)cc(=O)oc2c1 (stereo not drawn)	-	-	-	-	-	.	.	.	.
C/C(=N\NS(=O)(=O)c1c(C)cc(C)cc1C)c1ccncc1	-	-	-	-	-	.	.	.	.
CCOC(=O)c1ccc(-n2[nH]c(-c3ccccc3)cc2=O)cc1	-	-	-	-	-5.8	71%	-	-	-
COc1ccc(OC)c(S(=O)(=O)Nc2ccc(CC(=O)O)cc2)c1	-	-	-	-	-9.17	-	-	-	-
CC(=O)Nc1ccc(NC(=O)Cn2cnc3c(nnn3Cc3ccc(F)cc3)c2=O)cc1	-	-	-	-	-6.8	-	-	-	-
Cn1ccnc1SCC(=O)Nc1ccc(Br)cc1C(F)(F)F	-	-	-	-	-5.9	-	-	-	-
CCc1cccc(NC(=O)C2CCN(S(=O)(=O)c3ccc4[nH]c(=O)ccc4c3)CC2)c1	-	-	-	-	-	.	.	.	.
CCN(c1cccc(C)c1)S(=O)(=O)c1cc2c3c(c1)CCN3C(=O)CC2	-	-	-	-	-11	77%	-	-	-
Cc1nc(OCc2c(C)noc2C)c2ccccc2n1	-	-	-	-	-	.	.	.	.
Cc1cccc2sc(NC(=O)c3ccc(Cl)s3)nc12	-	-	-	-	-7.1	-	-	-	-
CCCCC1CCC(C(=O)N(C)CC(=O)Nc2cccc(F)c2)CC1 (stereo not drawn)	-	-	-	-	-5.38	-	-	-	-
COc1cc(CN(C2CCCCC2)S(=O)(=O)c2ccc(S(=O)(=O)N(C)C3CCCCC3)cc2)cc(OC)c1OC	-	-	-	-	-	.	.	.	.
Cc1ccc2c(C(=O)CN3CCN(c4ccccc4)CC3)c(C)[nH]c2c1	-	-	-	-	-7.3	-	-	-	-
COCCN(C(=O)C1CC1)c1nnc(-c2cccc(C)c2)s1	-	-	-	-	-5.4	-	-	-	-
CCOC(=O)N1CCN(C2CC(=O)N(c3ccc(F)cc3)C2=O)CC1 (stereo not drawn)	-	-	-	-	-5.9	-	-	-	-
CCNc1nc(OCCNC(C)=O)nc(N(C)C)n1	-	-	-	-	-4.8	-	-	-	-
CN(C)CCNC(=O)c1sc2nc(-c3ccccc3)cc(C(F)(F)F)c2c1N	-	-	-	-	-7.7	-	-	-	-
S=C(NCc1cccs1)Nc1cccc(Cl)c1	-	-	-	-	-5.1	-	-	-	-
CS/C(=N\S(=O)(=O)c1ccccc1)c1ccccc1	-	-	-	-	-	.	.	.	.
SMILES	RGS4 act	RGS4 inh	MrgX1 agonist	MrgX1 allo act	MrgX1 antagonist	MrgX1 antag conf	HEK293 Ca flux	HEK293 Ca counter	HEK293 Ca cntr2
CCOC(=O)N1CCN(C(=O)CSc2ccc(-c3ccc(OC)cc3)nn2)CC1	-	-	-	-	-	.	.	.	.
C(=C\c1ccccc1)/CN1CCN(c2ncnc3c2oc2ccccc23)CC1	-	-	-	-	-7.3	46.5%	-	-	-
Cc1cccc(NC(=O)c2cc(NC(=O)c3ccco3)ccc2Cl)n1	.	.	-	-	-4.7	85%	-	-	-
COCCn1nnnc1C(c1cccs1)N1CCN(c2nc3ccccc3s2)CC1 (stereo not drawn)	-	-	-	-	-	.	.	.	.
Nc1nnc(SCC(=O)c2ccccc2)s1	-	-	-	-	-	.	.	.	.
O=C1Nc2ccc(S(=O)(=O)N3CCCC3)c3cccc1c23	-	-	-	-	-	.	.	.	.
COc1ccc(NC(=O)NNC(=O)COc2ccc([N+](=O)[O-])c(C)c2)cc1OC	-	-	-	-	-	.	.	.	.
O=C(CNC(=O)c1ccccc1)N=Nc1c(O)[nH]c2ccc(Br)cc12	-	-	-	-	-	.	.	.	.
COC(=O)c1sc(NC(=O)c2ccc(Cn3cc(Cl)cn3)o2)c(C#N)c1C	-	-	-	-	-4.6	-	-	-	-
CC(C)NC(=O)c1cnc(N2CCN(c3ccccn3)CC2)c2ccccc12	-	-	-	-	-	.	.	.	.
CCC(C)Sc1nc2c(cnn2-c2ccccc2)c(=O)[nH]1 (stereo not drawn)	-	-	-	-	-4.9	-	-	-	-
COc1ccc(CC(=O)NCC(=O)Nc2ccccc2Br)cc1	-	-	-	-	-6	-	-	-	-
COc1ccc(Cc2ccc(OC)c(N)c2)cc1N	-	-	-	-	-5.5	-	-	-	-
Cc1cc(C)cc(NC(=O)C2CCN(S(=O)(=O)c3ccc4[nH]c(=O)ccc4c3)CC2)c1	-	-	-	-	-6.36	-	-	-	-
COc1ccccc1NS(=O)(=O)c1ccc(-c2cnc(C3CC3)o2)cc1	-	-	-	-	-5.18	-	-	-	-
COc1cccc(NC(=O)CN(C)C(=O)c2cccnc2Sc2ccc(C)c(C)c2)c1	-	-	-	-	-7.21	-	-	-	-
CCCCCOc1ccc(C(=O)CCN2CCOCC2)cc1	-	-	-	-	-	.	.	.	.
COc1ccc2c(c1)O/C(=C\c1sccc1C)C2=O	-	-	-	-	-	.	.	.	.
CCOC(=O)Cc1cnc(NC(=O)CSc2nc3ncnc(N)c3[nH]2)s1	-	-	-	-	-	.	.	.	.
COc1cccc(-c2nc(CS(=O)(=O)CC(=O)N3CCc4ccccc43)c(C)o2)c1	-	-	-	-	-4.9	-	-	-	-
CCNC(=S)Nc1ccc(Cc2nc3ccccc3[nH]2)cc1	-	-	-	-	-	.	.	.	.
Cc1cccc(NC(=O)C2CCCN(S(=O)(=O)c3ccc4[nH]c(=O)ccc4c3)C2)c1 (stereo not drawn)	-	-	-	-	-6.55	-	-	-	-
Cc1cccc(C(=O)Nc2ccc(C(=O)/C=C/c3cccnc3)cc2)c1	-	-	-	-	-	.	.	.	.
